Measurements as given in ChEMBL document CHEMBL1153580, “Synthesis and pharmacological investigation of 3-(substituted 1-phenylethanone)-4-(substituted phenyl)-1, 2, 3, 4-tetrahydropyrimidine-5-carboxylates” (Eur J Med Chem, 2009).

Assays:
Rattus norvegicus [1] = assay: Antihypertensive activity in Norwegian albino rat assessed as inhibition of DOCA salt-induced diastolic blood pressure at 10 mg/kg, po after 180 mins by invasive carotid artery cannulation method; format: functional; conditions: 3 h
In short: (§1)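 Male rats (200–250 g), uninephrectomized and given DOCA s.c. (30–50 mg/kg/week) with 1% NaCl drinking water. Anesthetized with pentobarbital (35 mg/kg i.p.); left carotid artery cannulated and exteriorized. After recovery and a baseline reading, compound given orally by feeding needle. Diastolic pressure recorded via transducer at 15, 30, 60, 120 and 180 min. Mean ± S.E.M.; repeated-measures ANOVA.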

Mus musculus = assay: Analgesic activity against acetic acid-induced writhing in Swiss albino mouse assessed as protection at 20 mg/kg, po; format: functional
In short: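 Swiss albino mice (25–30 g), six per group, habituated 30 min individually in the test cage. Compound in 1% CMC given p.o. at 20 mg/kg. 1 h later, acetic acid injected i.p.; writhes (arching of back, body elongation, hind-limb extension) counted 5–15 min after injection. % inhibition = (n−n′)/n×100, where n and n′ are mean writhes in control and test.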

Rattus norvegicus [2] = assay: Antihypertensive activity in Norwegian albino rat assessed as inhibition of DOCA salt-induced systolic blood pressure at 10 mg/kg, po after 240 mins by non-invasive tail-cuff method; format: functional; conditions: Artery, 4 h
In short: (§2)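 Male rats (200–250 g), uninephrectomized under pentobarbital (50 mg/kg i.p.); one week later DOCA s.c. 30–50 mg/kg/week, with 1% w/v NaCl in drinking water. Groups of six, trained in restrainer, tail warmed at 33–34 °C. Compound in 0.5% CMC, 10 mg/kg orally. Systolic pressure read by tail-cuff before dosing and from 1 h after; three readings averaged. ANOVA.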

Rattus norvegicus [3] = assay: Antihypertensive activity in Norwegian albino rat assessed as inhibition of DOCA salt-induced systolic blood pressure at 10 mg/kg, po after 180 mins by non-invasive tail-cuff method; format: functional; conditions: Artery, 3 h; in short: as §2
Rattus norvegicus [4] = assay: Antihypertensive activity in Norwegian albino rat assessed as inhibition of DOCA salt-induced systolic blood pressure at 10 mg/kg, po after 360 mins by non-invasive tail-cuff method; format: functional; conditions: Artery, 6 h; in short: as §2
Rattus norvegicus [5] = assay: Antiinflammatory activity in Norwegian albino rat assessed as inhibition of carrageenan-induced paw edema at 100 mg/kg, po after administered 60 mins prior to carrageenan-challenge measured after 3 hrs; format: functional
In short: (§3)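 Compound given orally as 100 mg/kg suspension in 0.5% CMC. 60 min later, carrageenan injected sub-plantar into the left hind paw. Paw volume measured within 30 s of injection, then at 1–5 h. % inhibition = [1−(Dt/Dc)]×100, where Dt and Dc are mean relative paw-volume changes in test and control. ANOVA.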

Rattus norvegicus [6] = assay: Antiinflammatory activity in Norwegian albino rat assessed as inhibition of carrageenan-induced paw edema at 100 mg/kg, po after administered 60 mins prior to carrageenan-challenge measured after 5 hrs; format: functional; in short: as §3
Rattus norvegicus [7] = assay: Antiinflammatory activity in Norwegian albino rat assessed as inhibition of carrageenan-induced paw edema at 100 mg/kg, po after administered 60 mins prior to carrageenan-challenge measured after 1 hr; format: functional; in short: as §3
Rattus norvegicus [8] = assay: Gastrointestinal toxicity in albino rat assessed as ulcerogenic index at 50 mg/kg, po; format: organism-based; set-up: dose 50 mg/kg, route oral; conditions: in vivo
In short: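 Albino rats (150–200 g), six per group, food but not water withheld 24 h. Compound given p.o. at 50 mg/kg; controls received 1% methyl cellulose. Rats fed 17 h, then killed; stomach opened along greater curvature and examined under 4× magnifier. Lesions scored as large (>2 mm), small (1–2 mm) or punctiform (<1 mm). Severity index = treated mean score minus control mean score.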

Rattus norvegicus [9] = assay: Antihypertensive activity in Norwegian albino rat assessed as inhibition of DOCA salt-induced systolic blood pressure at 10 mg/kg, po after 60 mins by non-invasive tail-cuff method; format: functional; conditions: Artery, 1 h; in short: as §2
Rattus norvegicus [10] = assay: Antihypertensive activity in Norwegian albino rat assessed as inhibition of DOCA salt-induced diastolic blood pressure at 10 mg/kg, po after 120 mins by invasive carotid artery cannulation method; format: functional; conditions: 2 h; in short: as §1
Rattus norvegicus [11] = assay: Antihypertensive activity in Norwegian albino rat assessed as inhibition of DOCA salt-induced systolic blood pressure at 10 mg/kg, po after 480 mins by non-invasive tail-cuff method; format: functional; conditions: Artery, 8 h; in short: as §2
Rattus norvegicus [12] = assay: Antihypertensive activity in Norwegian albino rat assessed as inhibition of DOCA salt-induced diastolic blood pressure at 10 mg/kg, po after 30 mins by invasive carotid artery cannulation method; format: functional; conditions: 0.5 h; in short: as §1
Rattus norvegicus [13] = assay: Antihypertensive activity in Norwegian albino rat assessed as inhibition of DOCA salt-induced diastolic blood pressure at 10 mg/kg, po after 15 mins by invasive carotid artery cannulation method; format: functional; conditions: 0.25 h; in short: as §1
Rattus norvegicus [14] = assay: Antihypertensive activity in Norwegian albino rat assessed as inhibition of DOCA salt-induced diastolic blood pressure at 10 mg/kg, po after 240 mins by invasive carotid artery cannulation method; format: functional; conditions: 4 h
Rattus norvegicus [15] = assay: Antihypertensive activity in Norwegian albino rat assessed as inhibition of DOCA salt-induced systolic blood pressure at 10 mg/kg, po after 300 mins by non-invasive tail-cuff method; format: functional; conditions: Artery, 5 h; in short: as §2
Rattus norvegicus [16] = assay: Antihypertensive activity in Norwegian albino rat assessed as inhibition of DOCA salt-induced systolic blood pressure at 10 mg/kg, po after 15 mins by non-invasive tail-cuff method; format: functional; conditions: Artery, 0.25 h
Rattus norvegicus [17] = assay: Antihypertensive activity in Norwegian albino rat assessed as inhibition of DOCA salt-induced diastolic blood pressure at 10 mg/kg, po after 60 mins by invasive carotid artery cannulation method; format: functional; conditions: 1 h; in short: as §1
Rattus norvegicus [18] = assay: Antihypertensive activity in Norwegian albino rat assessed as inhibition of DOCA salt-induced systolic blood pressure at 10 mg/kg, po after 420 mins by non-invasive tail-cuff method; format: functional; conditions: Artery, 7 h; in short: as §2
Rattus norvegicus [19] = assay: Antihypertensive activity in Norwegian albino rat assessed as inhibition of DOCA salt-induced systolic blood pressure at 10 mg/kg, po after 30 mins by non-invasive tail-cuff method; format: functional; conditions: Artery, 0.5 h
Rattus norvegicus [20] = assay: Antihypertensive activity in Norwegian albino rat assessed as inhibition of DOCA salt-induced systolic blood pressure at 10 mg/kg, po after 120 mins by non-invasive tail-cuff method; format: functional; conditions: Artery, 2 h; in short: as §2

SMILES | inhibition in vivo at 10 mg/kg (Rattus norvegicus [1]) [%] | Activity (Mus musculus) [%] | inhibition in vivo at 10 mg/kg (Rattus norvegicus [2]) [%] | inhibition in vivo at 10 mg/kg (Rattus norvegicus [3]) [%] | inhibition in vivo at 10 mg/kg (Rattus norvegicus [4]) [%] | inhibition in vivo at 100 mg/kg (Rattus norvegicus [5]) [%] | inhibition in vivo at 100 mg/kg (Rattus norvegicus [6]) [%] | inhibition in vivo at 100 mg/kg (Rattus norvegicus [7]) [%] | UI (Rattus norvegicus [8]) | inhibition in vivo at 10 mg/kg (Rattus norvegicus [9]) [%] | inhibition in vivo at 10 mg/kg (Rattus norvegicus [10]) [%] | inhibition in vivo at 10 mg/kg (Rattus norvegicus [11]) [%] | inhibition in vivo at 10 mg/kg (Rattus norvegicus [12]) [%] | inhibition in vivo at 10 mg/kg (Rattus norvegicus [13]) [%] | inhibition in vivo at 10 mg/kg (Rattus norvegicus [14]) [%] | inhibition in vivo at 10 mg/kg (Rattus norvegicus [15]) [%] | inhibition in vivo at 10 mg/kg (Rattus norvegicus [16]) [%] | inhibition in vivo at 10 mg/kg (Rattus norvegicus [18]) [%] | inhibition in vivo at 10 mg/kg (Rattus norvegicus [19]) [%] | inhibition in vivo at 10 mg/kg (Rattus norvegicus [20]) [%] | further results
CCOC(=O)C1=C(C)NC(OC)N(CC(=O)c2ccc(Cl)cc2)C1c1ccc(Cl)cc1 (stereo unspecified) | 38.1 | 37.33 | 35.5 | 28.2 | 39.8 | 41 | 42 | 39.8 | 0.2 | 12.7 | 30.6 | 44.2 | 8.92 | 1.84 | 46.3 | 37.4 | 0.27 | 44 | 6.45 | 19.6 | inhibition in vivo at 10 mg/kg (Rattus norvegicus [17]): 23.3%
CCOC(=O)C1=C(C)NC(OC)N(CC(=O)c2ccc(OC)cc2)C1c1ccc(O)cc1 (stereo unspecified) | – | – | 23.3 | 21.6 | 28 | 38.2 | 39.9 | 37.6 | – | 12.7 | – | 31 | – | – | – | 26.3 | 0.27 | 29.4 | 1.43 | 19.6 | –
CCOC(=O)C1=C(C)NC(OC)N(CC(=O)c2ccccc2)C1c1ccc(Cl)cc1 (stereo unspecified) | – | 37.87 | 25.6 | 22.9 | 29.7 | 41 | 42 | 39.8 | 0.45 | 15.2 | – | 35.6 | – | – | – | 28.4 | 0.91 | 32.1 | 1.87 | 20.5 | –
CCOC(=O)C1=C(C)NC(OC)N(CC(=O)c2ccccc2)C1c1ccc(C)cc1 (stereo unspecified) | 35.5 | – | 36.8 | 28 | 42 | 37.9 | 38.9 | 37.8 | – | 13.7 | 30.6 | 45.5 | 9.79 | 2.2 | 48.7 | 38.3 | 0.59 | 44 | 1.87 | 17.4 | inhibition in vivo at 10 mg/kg (Rattus norvegicus [17]): 23.1%
CCOC(=O)C1=C(C)NC(OC)N(CC(=O)c2ccccc2)C1c1ccccc1 (stereo unspecified) | – | 40.14 | 23.3 | 21.6 | 28.7 | 41 | 42 | 39.8 | 0.16 | 13 | – | 31 | – | – | – | 26.3 | 0.59 | 29.4 | 1.43 | 19.6 | –
CCOC(=O)C1=C(C)NC(OC)N(CC(=O)c2ccc(Cl)cc2)C1c1ccccc1 (stereo unspecified) | 37.8 | 41.66 | 36.7 | 28 | 41.5 | 38.4 | 42 | 36.6 | 0.45 | 13.8 | 30.1 | 46.5 | 9.99 | 2.35 | 47.8 | 38.2 | 0.7 | 45 | 6.49 | 20.5 | inhibition in vivo at 10 mg/kg (Rattus norvegicus [17]): 23%
CCOC(=O)C1=C(C)NC(OC)N(CC(=O)c2ccc(OC)cc2)C1c1ccccc1 (stereo unspecified) | 37.8 | 45.8 | 36.8 | 28 | 41.6 | 38.4 | 42.6 | 37.1 | 0.74 | 13.8 | 30.1 | 46.5 | 8.97 | 1.84 | 47.8 | 38.3 | 1 | 45.1 | 6.49 | 20.5 | inhibition in vivo at 10 mg/kg (Rattus norvegicus [17]): 23.5%
CCOC(=O)C1=C(C)NC(OC)N(CC(=O)c2ccccc2)C1c1ccc(O)cc1 (stereo unspecified) | – | 40.33 | 27.8 | 23 | 31.4 | 40.9 | 42 | 39.8 | 0.18 | 15.2 | – | 35.5 | – | – | – | 28.5 | 0.59 | 33 | 1.87 | 21.8 | –
CC(C)Cc1ccc(C(C)C(=O)O)cc1 (stereo unspecified) [IBUPROFEN] | – | 62.55 | – | – | – | – | – | – | 1.97 | – | – | – | – | – | – | – | – | – | – | – | –
COc1ccc2c(c1)c(CC(=O)O)c(C)n2C(=O)c1ccc(Cl)cc1 [INDOMETHACIN] | – | – | – | – | – | 51.8 | 52.6 | 46.4 | – | – | – | – | – | – | – | – | – | – | – | – | –
COC(=O)C1=C(C)NC(C)=C(C(=O)OC)C1c1ccccc1[N+](=O)[O-] [NIFEDIPINE] | 39.4 | – | 35.5 | 25 | 44.5 | – | – | – | – | 12.9 | 30.8 | 46.6 | 11.7 | 2.51 | 48.4 | 44.2 | 1.29 | 45.5 | 4.44 | 19.7 | inhibition in vivo at 10 mg/kg (Rattus norvegicus [17]): 23.6%
